Data set [1] can be described thus: folding enthalpy; higher = less favourable; fluorescence melt of hairpins on a sequencing array, two-state fit. The settings on record: sodium 0.088 M. The gist of the method:
(§1)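 Hairpins were imaged by Cy3 fluorescence on a sequenced MiSeq flow cell with annealed Cy3 and quencher oligos, in 50 mM Na-HEPES pH 8.0, 25 mM NaCl, in 2.5 °C steps up to 60 °C. Bootstrapped two-state fits of normalised signals gave melting temperature and folding enthalpy. Four replicates were combined by inverse variance, and fitted temperatures were raised by 9.35 °C to match UV melts.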

The nature of data set [2]: melting temperature; fluorescence melt of hairpins on a sequencing array, two-state fit, raised by 9.35 °C to match UV melts. The settings on record: sodium 0.088 M. Put shortly:
as §1

On to GCTTGAGGAAACTTAAGC ((((.((....)).)))), for which the folding enthalpy in data set [1] was -26.4 kcal/mol. The Tm in data set [2] is 39.7 °C.
In the case of GCTTGCCGAAAGGCAGC (((.(((....)))))), the folding enthalpy in data set [1] is -14.4 kcal/mol. Also, in data set [2], the Tm amounted to 60.1 °C.
The like results for GCTTGCCGAAAGGCTAGC (((.(((....))).))) were, in that order, -27.8 kcal/mol and 64.4 °C.
The like results for GCTTGCGAAAGCACAGC ((((((....))).))) were, in that order, -20.1 kcal/mol and 50.5 °C.
In the same order, the values of GCTTGCGAAAGCACGAGC ((((((....)))..))) are -15.9 kcal/mol and 46.9 °C.
GCTTGCGAAAGCATAAGC ((((((....)))..))): the folding enthalpy in data set [1] was -19.4 kcal/mol. Also, the Tm in data set [2] turned out to be 47.9 °C.
In the same order, the values of GCTTGCGAAAGCATCAGC ((((((....)))..))) are -11.8 kcal/mol and 37.1 °C.
The like results for GCTTGCGGAAACGCGAGC (((.(((....))).))) were, in that order, -29.3 kcal/mol and 64 °C.
As to GCTTGCGGAAACGTAAGC ((((.((....)).)))), the folding enthalpy in data set [1] was -35.1 kcal/mol. Also, the Tm in data set [2] turned out to be 52.5 °C.
Take GCTTGCGGAAACGTGAGC (((..((....))..))): the folding enthalpy in data set [1] was -31.5 kcal/mol. Moreover, in data set [2], the Tm was found to be 46.5 °C.
Consider GCTTGGCCGAAAGGCAGC (((..(((....)))))), for which the folding enthalpy in data set [1] was -14.4 kcal/mol. Also, the Tm in data set [2] turned out to be 46.9 °C.
The like results for GCTTGGCGAAAGCAACGC ((.(.((....)).).)) were, in that order, -10.5 kcal/mol and 33.5 °C.
In the same order, the values of GCTTGGCGAAAGCAATGC ((.(.((....)).).)) are -12.8 kcal/mol and 38.4 °C.
The like results for GCTTGGCGAAAGCCCGGC ((..(((....)))..)) were, in that order, -14.4 kcal/mol and 45.4 °C.
Take GCTTGGCGAAAGCTTAGC (((..((....))..))): in data set [1], the folding enthalpy is -16.9 kcal/mol. Also, the Tm in data set [2] was determined as 53.4 °C.
The like results for GCTTGGGGAAACCCAAGC (((((((....))))))) were, in that order, -43.6 kcal/mol and 68.3 °C.
In the same order, the values of GCTTGGGGAAACCCAGGC ((.((((....)))).)) are -36.8 kcal/mol and 52.4 °C.
In the case of GCTTGGGGAAACTCGAGC (((.(.(....).).))), in data set [1], the folding enthalpy was -31.3 kcal/mol. Moreover, in data set [2], the Tm was determined as 36.9 °C.
Take GCTTGTCGAAAGACTAGC (((.(((....))).))): in data set [1], the folding enthalpy is -34 kcal/mol. Besides, the Tm in data set [2] was determined as 53.9 °C.
For the sequence GCTTGTGGAAACACGAGC (((.(((....))).))), in data set [1], the folding enthalpy is -37.8 kcal/mol. Besides, the Tm in data set [2] turned out to be 54.5 °C.
In the same order, the values of GCTTGTGGAAACGCAAGC (((((.(....).))))) are -39.5 kcal/mol and 55.6 °C.
Consider GCTTTAACGAAAGTTAGC (((..(((....)))))), for which the folding enthalpy in data set [1] is -18.8 kcal/mol. Also, the Tm in data set [2] was 31.9 °C.
With GCTTTAGGAAACTAGAGC (((.(((....))).))), the folding enthalpy in data set [1] is -31.9 kcal/mol. In addition, the Tm in data set [2] was found to be 35.4 °C.
The like results for GCTTTCCGAAAGGAGAGC (((.(((....))).))) were, in that order, -38.7 kcal/mol and 54.8 °C.
Regarding GCTTTCGAAAGAAAAAGC ((((((....)))..))), the folding enthalpy in data set [1] is -26.6 kcal/mol. Further, the Tm in data set [2] stood at 36 °C.
In the same order, the values of GCTTTCGAAAGAACAAGC ((((((....)))..))) are -24.3 kcal/mol and 31.8 °C.
Regarding GCTTTCGAAAGAAGTAGC ((((((....)))..))), the folding enthalpy in data set [1] was -23 kcal/mol. Besides, the Tm in data set [2] turned out to be 34 °C.
Consider GCTTTCGAAAGAATAAGC ((((((....)))..))), for which, in data set [1], the folding enthalpy was -21.6 kcal/mol. Besides, the Tm in data set [2] is 33.4 °C.
On to GCTTTCGGAAACGAAGGC ((.((((....)))).)), for which the folding enthalpy in data set [1] was -35.3 kcal/mol. Also, the Tm in data set [2] came out at 50.9 °C.
As to GCTTTGCGAAAGCAACGC ((.((((....)))).)), the folding enthalpy in data set [1] was -20.8 kcal/mol. Besides, the Tm in data set [2] is 55.9 °C.
As for GCTTTGCGAAAGCAGGGC ((..(((....)))..)), in data set [1], the folding enthalpy is -20.1 kcal/mol. Moreover, the Tm in data set [2] worked out at 47 °C.
With GCTTTGCGAAAGCCACGC ((.(.((....)).).)), the folding enthalpy in data set [1] is -10.4 kcal/mol. The Tm in data set [2] was 37 °C.
In the same order, the values of GCTTTGCGAAAGCCAGGC ((.(.((....)).).)) are -10.2 kcal/mol and 38.3 °C.
For the sequence GCTTTGCGAAAGCCGAGC (((..((....))..))), the folding enthalpy in data set [1] is -16 kcal/mol. In addition, the Tm in data set [2] was found to be 41.9 °C.
GCTTTGCGAAAGCCTAGC (((..((....))..))): the folding enthalpy in data set [1] was -13 kcal/mol. Further, the Tm in data set [2] was 41.1 °C.
The like results for GCTTTGCGAAAGCGAGGC ((.(.((....)).).)) were, in that order, -17.1 kcal/mol and 49.7 °C.
The like results for GCTTTGGGAAACCGAAGC ((((.((....)).)))) were, in that order, -39.5 kcal/mol and 52.5 °C.
In the same order, the values of GCTTTTCGAAAGAAGAGC (((.(((....))).))) are -30.7 kcal/mol and 47.4 °C.
For the sequence GCTTTTGAAAAAAAGC ((((((....)))))), the folding enthalpy in data set [1] is -30.5 kcal/mol. The Tm in data set [2] turned out to be 50.4 °C.
In the same order, the values of GCTTTTGGAAACAAAGGC ((.((((....)))).)) are -28.9 kcal/mol and 43 °C.
In the same order, the values of GGAAAAGAAATTTTCC ((((((....)))))) are -23.4 kcal/mol and 37.7 °C.
As to GGAAACCCGAAAGGGTCC (((..(((....)))))), in data set [1], the folding enthalpy is -11.7 kcal/mol. For the same sequence, the Tm in data set [2] turned out to be 35 °C.
The like results for GGAAACGAAAGTTCTTCC ((((((....)))..))) were, in that order, -14.9 kcal/mol and 32.2 °C.
The like results for GGAAACGAAAGTTGATCC ((((((....)))..))) were, in that order, -14.5 kcal/mol and 29.3 °C.
In the same order, the values of GGAAACGAAAGTTTGTCC ((((((....)))..))) are -18.8 kcal/mol and 27.4 °C.
As for GGAAAGACGAAAGTCTCC (((..(((....)))))), the folding enthalpy in data set [1] is -14.5 kcal/mol. In data set [2], the Tm is 36.4 °C.
In the case of GGAAAGCGAAAGCTGTCC (((.(((....))).))), the folding enthalpy in data set [1] is -23.8 kcal/mol. Besides, the Tm in data set [2] came to 53.9 °C.
On to GGAAAGGGAAACTTTTCC (((((.(....).))))), for which the folding enthalpy in data set [1] was -18.8 kcal/mol. Also, the Tm in data set [2] amounted to 38.4 °C.
In the same order, the values of GGAAATGCGAAAGCATCC (((..(((....)))))) are -11.7 kcal/mol and 37.1 °C.
Take GGAAATGGAAACACTTCC ((((.((....)).)))): the folding enthalpy in data set [1] is -31.5 kcal/mol. Also, the Tm in data set [2] came out at 30.2 °C.
In the same order, the values of GGAAATGGAAACATTCCC ((.((((....)))).)) are -25.1 kcal/mol and 33.1 °C.
In the same order, the values of GGAAATGGAAACATTTCC (((((((....))))))) are -41.5 kcal/mol and 56.5 °C.
As for GGAACAACGAAAGTTTCC (((..(((....)))))), the folding enthalpy in data set [1] was -15.5 kcal/mol. Also, the Tm in data set [2] is 29.9 °C.
In the same order, the values of GGAACACGAAAGTGATCC (((.(((....))).))) are -28.5 kcal/mol and 52.7 °C.

The values are drawn from the array DNA melting data of Ke et al. (doi:10.1101/2024.01.08.574731).
